KCNQ1 pot – human KCNQ1 channel potentiation or activation. B-score at 10 µM. CHO-K1 KCNQ1, thallium flux FluxOR fluorescence; active compounds read high. P51787. hit rate 0.35% among 310,000;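 active = fluorescence ratio B-score, a plate-corrected score, at least three library SD, with initial intensity B-score within 5 SD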
Target sequence (P51787 whole entry, looked up): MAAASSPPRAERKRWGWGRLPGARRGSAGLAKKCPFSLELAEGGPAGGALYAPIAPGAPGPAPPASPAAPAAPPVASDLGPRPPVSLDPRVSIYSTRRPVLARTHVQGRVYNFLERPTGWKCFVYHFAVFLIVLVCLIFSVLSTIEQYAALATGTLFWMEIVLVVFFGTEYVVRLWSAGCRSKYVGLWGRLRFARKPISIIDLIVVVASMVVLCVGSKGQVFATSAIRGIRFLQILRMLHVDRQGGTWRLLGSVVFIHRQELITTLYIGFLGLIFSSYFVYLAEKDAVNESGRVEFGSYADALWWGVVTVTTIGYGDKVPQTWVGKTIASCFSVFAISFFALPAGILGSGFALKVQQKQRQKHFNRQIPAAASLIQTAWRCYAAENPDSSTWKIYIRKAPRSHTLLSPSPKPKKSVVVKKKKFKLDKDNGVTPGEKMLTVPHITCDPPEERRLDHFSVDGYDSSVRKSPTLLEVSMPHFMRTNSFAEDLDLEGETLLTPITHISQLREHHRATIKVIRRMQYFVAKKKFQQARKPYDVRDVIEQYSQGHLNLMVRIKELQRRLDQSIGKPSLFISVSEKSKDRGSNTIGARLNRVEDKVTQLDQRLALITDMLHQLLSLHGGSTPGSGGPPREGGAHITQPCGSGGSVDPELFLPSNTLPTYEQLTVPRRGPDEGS
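Doses: Single concentration per compound, DMSO matched to controls | Test system: KCNQ1-transfected CHO-K1 cells | Timing: 90 min dye loading and 20 min compound exposure, both at room temperature | Measured by: Kinetic FluxOR thallium fluorescence, 10-s 1-Hz baseline, 110-s post-stimulus read | Medium: Assay buffer with matched DMSO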
KCNQ1 inh – blocks the human KCNQ1 potassium channel; CHO-K1 KCNQ1, FluxOR thallium flux fluorescence; active compounds read high; B-score at 10 µM; hit rate 1.3% among 310,000;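 active = compounds whose thallium flux B-score, printed positive for inhibition, exceeds three library SD while starting fluorescence stays within three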;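 note: channel opened by potassium depolarization with thallium stimulus after 20 min compound exposure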
hERG protect – shields human hERG channel from block by proarrhythmic agents. CHO-hERG, FluxOR thallium flux, dofetilide IC70 present. activation (rescue from dofetilide block), less the hit threshold, % at 10 µM. hit rate 0.51% among 310,000. AID 1511;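 active = activation above the mean of controls blocked by dofetilide plus 5 SD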;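 note: thallium influx through hERG after potassium depolarization seen as dye fluorescence rise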
KCNK3 block – human KCNK3 channel inhibition, primary screen; O14649; CHO-KCNK3 thallium flux, FluxOR fluorescence; active compounds read low; B-score at 10 µM; hit rate 0.84% among 340,000;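 active = B-score under library mean minus 4 SD, starting fluorescence ratio at most library mean plus 5 SD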;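 note: more negative B-score means stronger inhibition of thallium flux through KCNK3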
KCNK9 inh – blocks the human KCNK9 two-pore domain potassium channel; Q9NPC2; HEK293 KCNK9, FluxOR thallium flux fluorescence; active compounds read low; B-score at 10 µM; hit rate 1.2% among 310,000;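 active = ratio B-score over 3 SD below the library mean, with starting fluorescence within 5 SD of its mean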;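 note: negative B-score means less thallium flux so channel inhibition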
Kir21 block – blocks the mouse Kir2.1 inward-rectifier potassium channel. B-score at 10 µM. AID 1672. HEK293-Kir2.1, FluxOR thallium flux fluorescence; active compounds read low. P35561. hit rate 0.85% among 310,000;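 active = fluorescence ratio B-score at or below minus 3 SD of library scores, with starting-brightness B-score within 2 SD, cut at about -4.2 in these data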;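 note: channel flux triggered by added potassium and thallium sulfate stimulus; B-score of peak minus minimum fluorescence over baseline after thallium stimulus; more negative B-score means stronger Kir2.1 block with less thallium influx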
* = called active by the depositor; i = inactive; . = not tested or not shown. The list is not random: actives were taken first. Their share in the collection is about 3.7%.

SMILES	KCNQ1 pot	KCNQ1 inh	hERG protect	KCNK3 block	KCNK9 inh	Kir21 block
CN(C)S(=O)(=O)c1cccc(NC(=S)Nc2ccc(Cl)cc2Cl)c1	i	i	-11	i	i	-2.5
COc1ccc(-c2c[n+](CC(=O)OC3CC(C)CCC3C(C)C)c3n2CCC3)cc1 (stereo unspecified)	i	i	-20	i	i	-5.2*
[O-][n+]1c2c(c3c4non(O)c4ccc31)CCCC2	i	6*	-20	i	i	-4.7
CN(C)S(=O)(=O)c1cccc(NC(=O)c2ccc(NS(=O)(=O)c3cccs3)cc2)c1	.	.	.	i	.	.
Cc1cccc2c1-c1sc(C(=O)Nc3cccnc3)cc1CO2	i	i	-11	i	-7.2*	0.6
Cc1ccccc1N(C(=O)c1snc(C(N)=O)c1N)C(C(=O)NC1CCCCC1)c1ccc(O)cc1 (stereo unspecified)	i	6*	-9	i	i	-1
CC(C)c1ccc(N(C(=O)CNC(=O)c2ccco2)C(C(=O)NC2CCCC2)c2cccnc2)cc1 (stereo unspecified)	i	i	-4	i	i	-0.48
CC(NS(=O)(=O)c1cccc(C(=O)N(C)Cc2ccc(N3CCOCC3)cc2)c1)c1ccccc1 (stereo unspecified)	.	.	.	i	.	.
Cc1ccc(-n2c(C)cc(C3=NNC(=NC4CC4)SC3)c2C)cc1C	i	7*	-24	i	i	-2.1
Cc1ccccc1NC(=S)N(Cc1ccco1)C(C)c1cccs1 (stereo unspecified)	i	i	-14	i	i	-3
Nc1cc2c(cc1[N+](=O)[O-])OCCOCCOCCO2	i	i	6.4*	i	i	0.75
O=C(CCC1CCCCC1)NCCN1C2=NC[C@@H](Cc3ccccc3)N2C[C@H]1Cc1ccc(O)cc1	i	i	-14	i	i	-4.5*
COc1ccc(-n2cc(C(=O)c3cc(Cl)ccc3O)cc(C#N)c2=O)cc1	i	6*	-3	i	i	0.5
CCC[C@@H](CNC)NC[C@H](Cc1ccccc1)NCCCCc1ccccc1	i	i	-11	i	i	-4.5*
O=[N+]([O-])c1ccc(/C=C/C2=NN(c3ccccc3)C(c3ccco3)C2)o1 (stereo unspecified)	i	i	-10	-9.7*	i	-0.88
CCOC(=O)c1ccc2c(c1)n(CC)c(/C=C/Nc1ccccc1)[n+]2CC	i	13*	-25	i	i	-0.22
CC1(C)CC(=O)/C(=C(/O)Cc2ccccc2)C(=NCCc2ccccc2)C1	i	i	-14	i	i	-4.3*
COc1ccccc1CNC(=O)[C@@H]1CCCN1S(=O)(=O)c1ccc(C)cc1	i	i	-8	i	i	-1.3
Cc1ccc(S(=O)(=O)N2CCOCC2)cc1C(=O)NCCCn1ccnc1	i	i	4.7*	i	i	-2.1
COc1ccc(CCC(C)NCc2cc(OC)cc(OC)c2)cc1 (stereo unspecified)	i	i	-2	i	i	-3.9
CC(=O)Nc1ccc(S(=O)(=O)NCCCc2ccccc2)cc1	i	i	-1	i	i	0.08
CCOC(=O)/C=C/C(=O)Nc1ccc(S(=O)(=O)Nc2nccs2)cc1	i	i	-7	i	i	-0.48
COc1cc(Cl)c(CN2CCCC(CO)(Cc3ccccc3)C2)cc1OC (stereo unspecified)	i	i	-5	i	i	-2.5
CNC[C@@H](CC1CCCCC1)NC[C@H](CC(C)C)NCCc1cccc(C(F)(F)F)c1	i	9*	-30	i	i	-8.8*
N#Cc1ccc(CN2CCN(C(=O)c3ccc(S(=O)(=O)NCc4ccco4)cc3)CC2)cc1	.	.	.	i	.	.
SMILES	KCNQ1 pot	KCNQ1 inh	hERG protect	KCNK3 block	KCNK9 inh	Kir21 block
C=CCn1c(SCc2ccc(C#N)cc2)nnc1-c1cccc(Cl)c1	i	i	-16	i	i	-11*
Cc1cccc(C)c1NC(=O)CN(C)C(=O)CC1CC2CCC1C2 (stereo unspecified)	.	.	.	i	.	.
CC(C)(O)C(=O)NNC(=S)Nc1cccc(C(F)(F)F)c1	i	7*	-2	i	i	1.5
O=C(CNS(=O)(=O)c1ccc(Br)s1)NCC1COc2ccccc2O1 (stereo unspecified)	i	i	-13	i	i	-1
O=C(/C=C/c1cn(CC(O)CN2CCOCC2)c2ccccc12)c1cccs1 (stereo unspecified)	i	6*	-23	.	i	-3
CCCC(NC(=O)C(C)N1CCN(S(=O)(=O)c2ccccc2)CC1)c1ccccc1 (stereo unspecified)	.	.	.	i	.	.
Cc1cc(NC(=O)COC(=O)[C@H](Cc2ccccc2)NC(=O)c2ccco2)no1	.	.	.	i	.	.
CS(=O)(=O)N(Cc1ccccc1)c1ccc(C(=O)Nc2ccc(C(N)=O)cc2)cc1	i	i	46*	i	i	2.7
COC(=O)CS(=O)(=O)c1ccc(C)cc1	i	i	-8	i	i	1.6
COc1cc(NC(=O)c2ccc(F)cc2)c(OC)cc1NC(=O)CN1CCOCC1	i	i	-7	i	i	0
Cc1ccc(CNC(=O)c2cn(C3CCCCC3)c(=O)c3c2c2ccccc2n3C)o1	i	i	-8	-9.4*	i	0.44
CN=C(Nc1ccc(C(=O)OC)s1)c1ccccc1	i	i	-1	i	i	0.06
CCOC(=O)N1CCC2CC1c1cc(-c3cccc(OC)c3)ccc12 (stereo unspecified)	.	.	.	i	.	.
C=C1C(=O)c2sccc2C(c2ccc(OC)c(OC)c2)C1COC(C)=O (stereo unspecified)	.	.	.	i	.	.
Cc1cc(C(=O)Nc2ccc3c(c2)CCC3)ccc1[N+](=O)[O-]	i	i	-9	i	i	-1.4
COCCn1c(-c2ccc(OC)cc2)cnc1SCC(=O)Nc1cc(C)on1	i	i	-2	i	i	-0.05
CCCCOC(=O)Cn1c(=O)n(CC(=O)OCCCC)c2ccccc21	i	i	-7	i	i	-6.1*
Cc1ccc(C(C[N+](=O)[O-])n2nc(C)cc2C)cc1 (stereo unspecified)	i	i	-7	i	i	-8*
O=C(O)CSc1cc(C(F)(F)F)nc(-c2ccccn2)n1	i	i	39*	i	i	0.63
CO/N=C(/CS(=O)Cc1ccccc1Cl)c1ccc(Cl)cc1Cl (stereo unspecified)	i	i	-1	i	i	-5*
COc1ccc2oc(C(=O)OCc3nnc(-c4ccccc4)o3)c(C)c2c1	i	i	-6	i	i	1.7
CCOC(=O)C1=C(C)N=c2s/c(=C\c3cccc(OCC(=O)O)c3)c(=O)n2C1c1ccccc1 (stereo unspecified)	i	i	-10	i	i	-0.89
O=C(NCCCl)Nc1ccccc1OCCOc1ccccc1NC(=O)NCCCl	i	i	-9	i	-7*	1.1
COC(=O)c1c(NC(C)=O)csc1C	i	i	-7	i	i	0.07
Cn1c(SCc2cccc(C#N)c2)nc2ccccc2c1=O	i	i	-2	i	-7*	-0.88
